Active and inactive are the calls of the source. No cut-off for these calls is given here.

The subject of the first experiment is A549. As to the kind of experiment: Antiproliferative activity against human A549 cells assessed as reduction in cell viability after 72 hrs by MTT assay. The class given is functional, cell-based. The following applies: A549, 72 h. The method in brief:
(§1)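 MTT assay over 72 h, compounds at 64, 16, 4, 1, 0.25, 0.0625 and 0.015625 μM. MTT solution (5 mg/mL) and DMSO added afterwards, 10 min at room temperature, absorbance read at 490 nm. IC50 calculated as the mean ± SD of three independent experiments.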
Turning to `C=C1C(=O)[C@]23[C@H](OC(=O)CCCC(=O)Oc4ccc(-c5cc(=S)ss5)cc4)[C@H]1CC[C@H]2[C@@]12CO[C@]3(O)[C@@H](O)[C@@H]1C(C)(C)CCC2=O`, the IC50 is 4.38 µM.
`C=C1C(=O)[C@]23[C@H](O)[C@H]1CC[C@H]2[C@@]12CO[C@]3(O)[C@@H](O)[C@@H]1C(C)(C)CCC2=O`: the IC50 is 9.86 µM.
Consider `C=C1C(=O)[C@@]23C(=O)OC[C@]4(C(=O)CCC(C)(C)[C@H]4C=O)[C@@H]2CC[C@@H]1[C@H]3OC(=O)CCC(=O)Oc1ccc(-c2cc(=S)ss2)cc1`, for which the IC50 is 5.54 µM.
As for `C=C1C(=O)[C@@]23C(=O)OC[C@]4([C@@H](OC(C)=O)CCC(C)(C)[C@H]4C=O)[C@@H]2CC[C@@H]1[C@H]3OC(=O)CCC(=O)Oc1ccc(-c2cc(=S)ss2)cc1`, the IC50 amounted to 27.5 µM.
Same read-out and setting: as for `C=C1C(=O)[C@]23[C@H](OC(=O)CCC(=O)Oc4ccc(-c5cc(=S)ss5)cc4)[C@H]1CC[C@H]2[C@@]12CO[C@]3(O)[C@@H](O)[C@@H]1C(C)(C)CCC2=O`, the figure is 9.78 µM.

The subject of the next experiment is SGC-7901. As to the kind of experiment: Antiproliferative activity against human SGC7901 cells assessed as reduction in cell viability after 72 hrs by MTT assay. The experiment is classed as functional, cell-based. The following applies: SGC-7901, 72 h. In outline: as §1
On the technique in general: Formazan colour is commonly taken as a measure of viable cells.
For the compound `O=c1[nH]cc(F)c(=O)[nH]1` [FLUOROURACIL], the IC50 worked out at 6.38 µM.
Still for that read-out and setting: as for `C=C1C(=O)[C@]23[C@H](OC(=O)CCCC(=O)Oc4ccc(-c5cc(=S)ss5)cc4)[C@H]1CC[C@H]2[C@@]12CO[C@]3(O)[C@@H](O)[C@@H]1C(C)(C)CCC2=O`, the figure is 6.59 µM; as for `C=C1C(=O)[C@]23[C@H](O)[C@H]1CC[C@H]2[C@@]12CO[C@]3(O)[C@@H](O)[C@@H]1C(C)(C)CCC2=O`, 16.5 µM; as for `C=C1C(=O)[C@@]23C(=O)OC[C@]4(C(=O)CCC(C)(C)[C@H]4C=O)[C@@H]2CC[C@@H]1[C@H]3OC(=O)CCC(=O)Oc1ccc(-c2cc(=S)ss2)cc1`, 4.24 µM.
The same measure, in the same setting: in the case of `C=C1C(=O)[C@@]23C(=O)OC[C@]4([C@@H](OC(C)=O)CCC(C)(C)[C@H]4C=O)[C@@H]2CC[C@@H]1[C@H]3OC(=O)CCC(=O)Oc1ccc(-c2cc(=S)ss2)cc1` it was 17.9 µM; in that of `C=C1C(=O)[C@]23[C@H](OC(=O)CCC(=O)Oc4ccc(-c5cc(=S)ss5)cc4)[C@H]1CC[C@H]2[C@@]12CO[C@]3(O)[C@@H](O)[C@@H]1C(C)(C)CCC2=O`, 12.5 µM.

The next experiment relates to K562. The experiment is described as follows: Antiproliferative activity against human K562 cells assessed as reduction in cell viability after 72 hrs by MTT assay. The following applies: K562, 72 h. The class given is functional, cell-based. In outline:
as §1
As for `O=c1[nH]cc(F)c(=O)[nH]1` [FLUOROURACIL], the concentration for half-maximal inhibition (IC50) was found to be 4.02 µM.
The same measure, in the same setting: in the case of `C=C1C(=O)[C@]23[C@H](OC(=O)CCCC(=O)Oc4ccc(-c5cc(=S)ss5)cc4)[C@H]1CC[C@H]2[C@@]12CO[C@]3(O)[C@@H](O)[C@@H]1C(C)(C)CCC2=O` it was 3.84 µM; in that of `C=C1C(=O)[C@]23[C@H](O)[C@H]1CC[C@H]2[C@@]12CO[C@]3(O)[C@@H](O)[C@@H]1C(C)(C)CCC2=O`, 4.02 µM.
Same read-out and setting: in the case of `C=C1C(=O)[C@@]23C(=O)OC[C@]4(C(=O)CCC(C)(C)[C@H]4C=O)[C@@H]2CC[C@@H]1[C@H]3OC(=O)CCC(=O)Oc1ccc(-c2cc(=S)ss2)cc1` it was 1.82 µM; in that of `C=C1C(=O)[C@@]23C(=O)OC[C@]4([C@@H](OC(C)=O)CCC(C)(C)[C@H]4C=O)[C@@H]2CC[C@@H]1[C@H]3OC(=O)CCC(=O)Oc1ccc(-c2cc(=S)ss2)cc1`, 15.3 µM; in that of `C=C1C(=O)[C@]23[C@H](OC(=O)CCC(=O)Oc4ccc(-c5cc(=S)ss5)cc4)[C@H]1CC[C@H]2[C@@]12CO[C@]3(O)[C@@H](O)[C@@H]1C(C)(C)CCC2=O`, 3.66 µM.

The next experiment relates to Bel-7402. As to the kind of experiment: Antiproliferative activity against human Bel7402 cells assessed as reduction in cell viability after 72 hrs by MTT assay. The class given is functional, cell-based. The following applies: Bel-7402, 72 h. In outline: as §1
With `O=c1[nH]cc(F)c(=O)[nH]1` [FLUOROURACIL], the IC50 is 17.6 µM.
Still for that read-out and setting: in the case of `C=C1C(=O)[C@]23[C@H](OC(=O)CCCC(=O)Oc4ccc(-c5cc(=S)ss5)cc4)[C@H]1CC[C@H]2[C@@]12CO[C@]3(O)[C@@H](O)[C@@H]1C(C)(C)CCC2=O` it was 3.04 µM; in that of `C=C1C(=O)[C@]23[C@H](O)[C@H]1CC[C@H]2[C@@]12CO[C@]3(O)[C@@H](O)[C@@H]1C(C)(C)CCC2=O`, 3.88 µM.
For `C=C1C(=O)[C@@]23C(=O)OC[C@]4(C(=O)CCC(C)(C)[C@H]4C=O)[C@@H]2CC[C@@H]1[C@H]3OC(=O)CCC(=O)Oc1ccc(-c2cc(=S)ss2)cc1`, the IC50 is 1.38 µM.
Consider `C=C1C(=O)[C@@]23C(=O)OC[C@]4([C@@H](OC(C)=O)CCC(C)(C)[C@H]4C=O)[C@@H]2CC[C@@H]1[C@H]3OC(=O)CCC(=O)Oc1ccc(-c2cc(=S)ss2)cc1`, for which the IC50 stood at 9.73 µM.
On the same count and under the same terms, as for `C=C1C(=O)[C@]23[C@H](OC(=O)CCC(=O)Oc4ccc(-c5cc(=S)ss5)cc4)[C@H]1CC[C@H]2[C@@]12CO[C@]3(O)[C@@H](O)[C@@H]1C(C)(C)CCC2=O`, the figure is 3.52 µM.

The subject of a further experiment is L02. As to the kind of experiment: Cytotoxicity against human L02 cells assessed as reduction in cell viability after 72 hrs by MTT assay. The experiment is classed as cell-based. The following applies: L02, 72 h. The method in brief:
as §1
Turning to `O=c1[nH]cc(F)c(=O)[nH]1` [FLUOROURACIL], the IC50 was greater than 50 µM.
On the same count and under the same terms, as for `C=C1C(=O)[C@]23[C@H](OC(=O)CCCC(=O)Oc4ccc(-c5cc(=S)ss5)cc4)[C@H]1CC[C@H]2[C@@]12CO[C@]3(O)[C@@H](O)[C@@H]1C(C)(C)CCC2=O`, the figure is 21 µM; as for `C=C1C(=O)[C@]23[C@H](O)[C@H]1CC[C@H]2[C@@]12CO[C@]3(O)[C@@H](O)[C@@H]1C(C)(C)CCC2=O`, 23.4 µM.
`C=C1C(=O)[C@@]23C(=O)OC[C@]4(C(=O)CCC(C)(C)[C@H]4C=O)[C@@H]2CC[C@@H]1[C@H]3OC(=O)CCC(=O)Oc1ccc(-c2cc(=S)ss2)cc1`: the IC50 worked out at 18.2 µM.
Still for that read-out and setting: in the case of `C=C1C(=O)[C@@]23C(=O)OC[C@]4([C@@H](OC(C)=O)CCC(C)(C)[C@H]4C=O)[C@@H]2CC[C@@H]1[C@H]3OC(=O)CCC(=O)Oc1ccc(-c2cc(=S)ss2)cc1` it was greater than 50 µM.
As for `C=C1C(=O)[C@]23[C@H](OC(=O)CCC(=O)Oc4ccc(-c5cc(=S)ss5)cc4)[C@H]1CC[C@H]2[C@@]12CO[C@]3(O)[C@@H](O)[C@@H]1C(C)(C)CCC2=O`, the IC50 is greater than 50 µM.

Tested on in another experiment: not listed separately
As to the kind of experiment: Induction of H2S generation in PBS containing Na2S and MB+ cocktail in presence of TCEP/L-cysteine measured at 15 to 20 mins after 20 mins compound incubation by methylene blue dye based UV-Vis spectrophotometric method. The class given is functional.
Settings: not given
In outline:
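Na2S standards (5–150 μM) in sodium phosphate buffer reacted 20 min at room temperature with methylene blue cocktail (FeCl3/HCl, N,N-dimethyl-1,4-phenylenediamine/HCl, Zn(OAc)2) to build a 670 nm calibration curve. Compounds from 40 mM THF stock added to phosphate buffer with 1 mM TCEP or L-cysteine. Aliquots taken into the cocktail at set times, incubated 20 min, read at 670 nm. Mean of three experiments.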
Regarding `C=C1C(=O)[C@@]23C(=O)OC[C@]4(C(=O)CCC(C)(C)[C@H]4C=O)[C@@H]2CC[C@@H]1[C@H]3OC(=O)CCC(=O)Oc1ccc(-c2cc(=S)ss2)cc1`, the outcome was Active.
Turning to `C=C1C(=O)[C@@]23C(=O)OC[C@]4([C@@H](OC(C)=O)CCC(C)(C)[C@H]4C=O)[C@@H]2CC[C@@H]1[C@H]3OC(=O)CCC(=O)Oc1ccc(-c2cc(=S)ss2)cc1`, the outcome was Active.

In the next experiment the test system is PBMC. The experiment is described as follows: Cytotoxicity against human PBMC assessed as reduction in cell viability after 72 hrs by MTT assay. The experiment is classed as cell-based.
Settings: not given
The method in brief: as §1
As for `O=c1[nH]cc(F)c(=O)[nH]1` [FLUOROURACIL], the concentration for half-maximal inhibition (IC50) is greater than 50 µM.
For `C=C1C(=O)[C@]23[C@H](OC(=O)CCCC(=O)Oc4ccc(-c5cc(=S)ss5)cc4)[C@H]1CC[C@H]2[C@@]12CO[C@]3(O)[C@@H](O)[C@@H]1C(C)(C)CCC2=O`, the IC50 was 17.2 µM.
As to `C=C1C(=O)[C@]23[C@H](O)[C@H]1CC[C@H]2[C@@]12CO[C@]3(O)[C@@H](O)[C@@H]1C(C)(C)CCC2=O`, the IC50 was greater than 50 µM.
Same read-out and setting: as for `C=C1C(=O)[C@@]23C(=O)OC[C@]4(C(=O)CCC(C)(C)[C@H]4C=O)[C@@H]2CC[C@@H]1[C@H]3OC(=O)CCC(=O)Oc1ccc(-c2cc(=S)ss2)cc1`, the figure is 16.6 µM.
Still for that read-out and setting: in the case of `C=C1C(=O)[C@@]23C(=O)OC[C@]4([C@@H](OC(C)=O)CCC(C)(C)[C@H]4C=O)[C@@H]2CC[C@@H]1[C@H]3OC(=O)CCC(=O)Oc1ccc(-c2cc(=S)ss2)cc1` it was 25.9 µM.
Same read-out and setting: in the case of `C=C1C(=O)[C@]23[C@H](OC(=O)CCC(=O)Oc4ccc(-c5cc(=S)ss5)cc4)[C@H]1CC[C@H]2[C@@]12CO[C@]3(O)[C@@H](O)[C@@H]1C(C)(C)CCC2=O` it was 29.6 µM.

Broadly, the IC50 is the concentration at which inhibition is half-maximal.

Values taken from ChEMBL document CHEMBL4364267, “Hydrogen sulfide donating ent-kaurane and spirolactone-type 6,7-seco-ent-kaurane derivatives: Design, synthesis and antiproliferative properties” (Eur J Med Chem, 2019).
